Results reported in ChEMBL document CHEMBL1133549, “N4-(omega-Aminoalkyl)-1-[(omega-aminoalkyl)amino]-4- acridinecarboxamides: novel, potent, cytotoxic, and DNA-binding agents” (J Med Chem, 2000).

Key:
CH1 [1] = experiment: The compound was tested for cytotoxic activity against CH1 cell line(human ovarian carcinoma ); type: functional, cell-based
Outline: (§1)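 Human ovarian carcinoma cells (100–5000) were plated and allowed to adhere overnight. Drug was diluted from DMSO stock into aqueous solution at pH 7.0 and applied continuously for 96 h at 37 °C. Growth was read by SRB protein staining. IC50 is 50% growth inhibition versus drug-free controls, from a representative experiment with 4 replicate wells per concentration and 8 control wells.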

A2780 [2] = experiment: The compound was tested for cytotoxic activity against A2780 cell line(human ovarian carcinoma ); type: functional, cell-based; outline: as §1
Nucleic Acid [3] = experiment: Binding affinity against CT-DNA from calf thymus DNA; type: nucleic-acid assay; details: Bos taurus
Outline: (§2)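 Ethidium displacement measured fluorometrically at 20 °C (excitation 546 nm, emission 595 nm). Buffer was 10 mM Na2HPO4, 10 mM NaH2PO4, 1 mM EDTA, pH 7.0, with 1.26 µM ethidium bromide and 1 µM of CT-DNA, [poly(dA-dT)]2 or [poly(dG-dC)]2. Drug was added serially from a ~5 mM DMSO stock. C50 (50% loss of bound-ethidium fluorescence) is the mean of three determinations. Kapp = 1.26/C50 × 10^7.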

HT-29 = experiment: The compound was tested for cytotoxic activity against HT-29 cell line(human colon adeno carcinoma); type: functional, cell-based
Outline: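 HT29 colon adenocarcinoma cells at 2.5×10^4 cells/mL received drug under protracted exposure for 144 h. Assays were run in triplicate.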

SK-OV-3 = experiment: The compound was tested for cytotoxic activity against SKOV-3 cell line(human ovarian carcinoma ); type: functional, cell-based; outline: as §1
A2780cisR [4] = experiment: The compound was tested for cytotoxic activity against A2780cisR cell line(human ovarian carcinoma ); type: functional, cell-based; outline: as §1
[5] = (§3) The compound was tested for cytotoxic activity against CH1/Cs cell line(human ovarian carcinoma); type: functional, cell-based; outline: as §1
Nucleic Acid [6] = experiment: Tested for binding affinity against AT from [poly(dA-dT)]2.; type: nucleic-acid assay; outline: as §2
Nucleic Acid [7] = experiment: Binding affinity against GC from [poly(dG-dC)]2.; type: nucleic-acid assay; outline: as §2
CH1 [8] = experiment: as §3; type: functional, cell-based; outline: as §1
A2780cisR [9] = experiment: The compound was tested for cytotoxic activity against A2780cisR cell line(human ovarian carcinoma; type: functional, cell-based; outline: as §1
A2780 [10] = experiment: The compound was tested for cytotoxic activity against A2780/Cs cell line(human ovarian carcinoma; type: functional, cell-based; outline: as §1
A2780cisR [11] = experiment: The compound was tested for cytotoxic activity against A2780cisR cell line(human ovarian carcinoma); type: functional, cell-based; outline: as §1

K app (Nucleic Acid [3]) | K app (Nucleic Acid [6]) | K app (Nucleic Acid [7]) | Compound | IC50 (CH1 [1]) | IC50 (A2780 [2]) | IC50 (HT-29) | IC50 (SK-OV-3) | IC50 (A2780cisR [4]) | IC50 [5] | IC50 (A2780cisR [4]; Homo sapiens, A2780cisR) | IC50 (CH1 [8]) | IC50 (A2780cisR [9]) | IC50 (A2780cisR [4]; a2780cisr) | IC50 (A2780 [10]) | IC50 (A2780cisR [11])
3.7e+07 M⁻¹ |  |  | CN(C)CCNC(=O)c1ccc(NCCN(C)C)c2c(=O)c3ccccc3[nH]c12 | 0.02 µM | 0.015 µM | 0.094 µM | 0.4 µM |  |  |  |  |  |  |  | 
1.1e+06 M⁻¹ | 1.4e+06 M⁻¹ | 1e+06 M⁻¹ | CN(C)CCNC(=O)c1cccc2cc3ccccc3nc12 | 0.48 µM | 0.51 µM | 0.99 µM | 0.98 µM | 0.57 µM | 0.53 µM |  |  |  |  |  | 
2.9e+08 M⁻¹ | 3.1e+07 M⁻¹ | 1e+08 M⁻¹ | CN(C)CCNC(=O)c1ccc(NCCN(C)C)c2cc3cc(O)ccc3nc12 | 0.15 µM | 0.11 µM | 0.85 µM | 0.9 µM | 0.19 µM | 0.2 µM |  |  |  |  |  | 
8.5e+07 M⁻¹ | 2.2e+07 M⁻¹ | 5.6e+07 M⁻¹ | NCCNC(=O)c1ccc(NCCN)c2cc3ccccc3nc12 | 1.2 µM | 12 µM | 6.94 µM | 12 µM | 3.15 µM | 1.55 µM |  |  |  |  |  | 
 |  |  | CN(C)CCNC(=O)c1ccc(Cl)c2cc3ccccc3nc12 | 1.75 µM | 2.05 µM | 0.79 µM | 3.3 µM | 2.04 µM | 1.9 µM |  |  |  |  |  | 
 |  |  | CN(C)CCNC(=O)c1ccc(NCCN(C)C)c2cc3cc(N)ccc3nc12 [listing 1 of 3 here] | 0.089 µM | 0.32 µM | 0.7 µM | 0.155 µM |  |  | 0.365 µM | 0.1 µM |  |  |  | 
1.5e+08 M⁻¹ | 1.7e+07 M⁻¹ | 9.1e+07 M⁻¹ | CCN(CC)CCNC(=O)c1ccc(NCCN(CC)CC)c2cc3ccccc3nc12 | 0.185 µM | 0.415 µM | 0.58 µM | 0.5 µM |  | 0.375 µM |  |  | 0.475 µM |  |  | 
9.9e+07 M⁻¹ | 4.5e+07 M⁻¹ | 3e+08 M⁻¹ | CN(C)CCNC(=O)c1ccc(NCCNCCO)c2cc3ccccc3nc12 | 0.052 µM | 0.085 µM | 0.1 µM | 0.24 µM | 0.091 µM | 0.046 µM |  |  |  |  |  | 
 |  |  | CN(C)CCCNC(=O)c1ccc(NCCCN(C)C)c2cc3ccccc3nc12 [listing 1 of 2 here] | 0.86 µM | 1.95 µM | 0.71 µM | 0.66 µM |  |  | 1.25 µM | 0.53 µM |  |  |  | 
 |  |  | CN(C)CCNC(=O)c1ccc(NCCN(C)C)c2cc3cc(N)ccc3nc12 [listing 2 of 3 here] | 0.089 µM | 0.32 µM | 0.7 µM | 0.155 µM | 0.365 µM |  |  | 0.1 µM |  |  |  | 
 |  |  | COc1cccc2c1C(=O)c1c(O)c3c(c(O)c1C2=O)C[C@@](O)(C(=O)CO)C[C@@H]3O[C@H]1C[C@H](N)[C@H](O)[C@H](C)O1 [DOXORUBICIN] |  |  |  |  |  |  | 0.017 µM | 0.45 µM |  |  |  | 
 |  |  | CISPLATIN |  |  |  |  |  |  |  |  |  | 3.4 µM |  | 
1.5e+09 M⁻¹ | 2.8e+07 M⁻¹ | 2.3e+08 M⁻¹ | CN(C)CCNC(=O)c1ccc(NCCN(C)C)c2cc3ccccc3nc12 | 0.007 µM | 0.0043 µM | 0.007 µM | 0.11 µM |  | 0.005 µM |  |  |  |  | 0.007 µM | 
1.4e+09 M⁻¹ | 2.8e+08 M⁻¹ | 4.1e+08 M⁻¹ | CN(C)CCNC(=O)c1ccc(NCCN(C)C)c2cc3cc(N)ccc3nc12 [listing 3 of 3 here] |  |  |  |  |  |  |  |  |  |  |  | 
1.9e+07 M⁻¹ | 1.4e+07 M⁻¹ | 5.9e+07 M⁻¹ | COc1ccc2nc3c(C(=O)NCCN(C)C)ccc(NCCN(C)C)c3cc2c1 | 0.05 µM | 0.096 µM | 0.56 µM | 0.06 µM |  | 0.044 µM |  |  |  |  |  | 0.125 µM
4.4e+06 M⁻¹ | 5e+06 M⁻¹ | 3e+06 M⁻¹ | O=C(NCCN1CCOCC1)c1ccc(NCCN2CCOCC2)c2cc3ccccc3nc12 | 1.85 µM | 2.3 µM | 2.7 µM | 3.2 µM | 2.5 µM | 2.15 µM |  |  |  |  |  | 
 |  |  | CN(C)CCCNC(=O)c1ccc(NCCCN(C)C)c2cc3ccccc3nc12 [listing 2 of 2 here] | 0.86 µM | 1.95 µM | 0.71 µM | 0.66 µM |  | 0.53 µM |  |  |  |  | 1.25 µM | 
3.4e+07 M⁻¹ | 2.7e+07 M⁻¹ | 6.3e+07 M⁻¹ | O=C(NCCN1CCCCC1)c1ccc(NCCN2CCCCC2)c2cc3ccccc3nc12 | 0.135 µM | 0.1 µM | 0.44 µM | 0.14 µM | 0.12 µM | 0.11 µM |  |  |  |  |  | 
